Assays:
[1] = folding enthalpy; higher = less favourable; fluorescence melt of hairpins on a sequencing array, two-state fit; details: sodium 0.088 M
How it was run: (§1)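 Bootstrapped two-state fits yielded melting temperature and folding enthalpy for library hairpins. Cy3 fluorescence, with annealed Cy3 and quencher oligos, was imaged on a sequenced MiSeq flow cell in 50 mM Na-HEPES pH 8.0, 25 mM NaCl in 2.5 °C steps up to 60 °C, and normalised to pre-quench Cy3 and to control constructs. Four replicates were combined by inverse variance, and fitted temperatures were raised by 9.35 °C to match UV melts.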

[2] = melting temperature; fluorescence melt of hairpins on a sequencing array, two-state fit, raised by 9.35 °C to match UV melts; details: sodium 0.088 M
How it was run: as §1

Row | Sequence | folding enthalpy [1] [kcal/mol] | Tm [2] [°C]
1 | GCCGGTGGAAACATCGGC ((((.((....)).)))) | -45.8 | 58.9
2 | GCTAGCGAAAGCTCAGC ((((((....))).))) | -19.6 | 48.9
3 | GCGCTGCGAAAGCCGTGC ((.(.((....)).).)) | -21.5 | 51.9
4 | GGGTGGGGAAACCCGTCC ((..(((....)))..)) | -19 | 48.8
5 | AGTCTGAAAAGACT (((((....))))) | -19.6 | 47
6 | GAATTACGAAAGTAGTTC (((.(((....))).))) | -31.5 | 42.6
7 | GAAGCGCGAAAGCGTTTC (((.(((....))).))) | -23.1 | 56
8 | GGCAGTCGAAAGACAGCC (((.(((....))).))) | -38.9 | 61.8
9 | GATACCGGAAACGGTATC (((((((....))))))) | -34.2 | 65
10 | GCTAACGGAAACATTAGC (((((.(....).))))) | -23.1 | 32.9
11 | GTTGTTACGAAAGTAAAC (((..(((....)))))) | -27.2 | 44.2
12 | GCTATCGAAAGATGCAGC ((((((....)))..))) | -18.3 | 35.8
13 | GATCGATGCGTCGATC ((((((....)))))) | -43.7 | 57
14 | GATCCCCGAAAGGGTATC (((.(((....))).))) | -21.1 | 42.2
15 | GCACACGAAAGTGAATGC ((((((....)))..))) | -23.9 | 42.8
16 | GGTTGCGAAAGCAATACC ((((((....)))..))) | -13.3 | 42.9
17 | GGTGTGCGAAAGCATACC (((.(((....))).))) | -38.4 | 63.6
18 | GCAGTCGGAAACGACCGC ((.((((....)))).)) | -27.3 | 52
19 | GCATAGGGAAACCCATGC ((((.((....)).)))) | -29.9 | 45.5
20 | GGCGAGACGAAAGTCGCC (((..(((....)))))) | -13.8 | 59.4
21 | GTGTGTCGAAAGACCAC (((.(((....)))))) | -28.9 | 54.5
22 | GTCTGCGGAAACGTAGGC (.((.((....)).)).) | -26.7 | 42.4
23 | GCCCTGCGAAAGCCGTGC ((.(.((....)).).)) | -11.6 | 31.7

Row | Sequence | folding enthalpy [1] [kcal/mol] | Tm [2] [°C]
24 | GAACGAGGAAACTCGCTC ((.((((....)))).)) | -20.5 | 38.9
25 | GCCTTAGGAAACCAAGGC (((((.(....).))))) | -27.4 | 45.2
26 | GATTTGGGAAACCAAACC (.(((((....))))).) | -19.4 | 34
27 | GCCACCGGAAACGACGGC (((..((....))..))) | -24.9 | 41.4
28 | GCGCGCGAAAGCGGCCGC ((((((....)))..))) | -15.3 | 59
29 | GTACGCGGAAACGTGTAC ((((.((....)).)))) | -28.1 | 54.6
30 | GCCACCGAAAGGTAAGGC ((((((....)))..))) | -26.9 | 52.6
31 | GGTATTGGAAACAACACC (((.(((....))).))) | -31.9 | 32.2
32 | TCGGGGAAACCCGA (((((....))))) | -22.8 | 53.3
33 | GCGGAGCCGAAAGGCCGC (((..(((....)))))) | -18.8 | 61.1
34 | GAAGTACGAAAGTATTTC (((.(((....))).))) | -28.9 | 40.5
35 | GCAAGGGGAAACCCTTGC (((((((....))))))) | -38.3 | 68.3
36 | GACTCCGGAAACGAAGTC ((((.((....)).)))) | -29.4 | 37.1
37 | GTGGACGGAAACGTTCGC (.(.(((....))).).) | -26.6 | 45
38 | GCCGTATCGAAAGATGGC (((..(((....)))))) | -9.59 | 47.4
39 | GCATGGGGAAACCTGTGC (((..((....))..))) | -30.3 | 44.3
40 | GCGATGCGAAAGCTCCGC (((..((....))..))) | -19.9 | 52.5
41 | GGTGGTGGAAACGTCACC ((((..(....)..)))) | -23.4 | 44.5
42 | GATCGGAATCCGATC ((((((...)))))) | -34.8 | 53.5
43 | GTATACGGAAACGTATGC (.(((((....))))).) | -24.5 | 46.4
44 | GCGACAGGAAACTGTCAC (.(((((....))))).) | -16.6 | 43.8
45 | GTTGGAGGAAACCCCAAC (((((.(....).))))) | -35.2 | 44.5
46 | GTCATTGGAAACGATGAC (((((.(....).))))) | -41.1 | 46.7

Row | Sequence | folding enthalpy [1] [kcal/mol] | Tm [2] [°C]
47 | GATCGAGTAATCGATC ((((((....)))))) | -39 | 57.4
48 | GTTAACCGAAAGGTAAC (((.(((....)))))) | -18.8 | 40.8
49 | GAGTGTGGAAACACATTC ((.((((....)))).)) | -17.6 | 42.5
50 | GACGCCACGAAAGTGGTC (((..(((....)))))) | -8.49 | 32.1
51 | GATCTAGTTGTAGATC ((((((....)))))) | -28.2 | 41.2
52 | CGGTCGGAAACGAATCCG ((((((....)))..))) | -25.8 | 37
53 | GCGGCGCGAAAGCCCTGC ((.(.((....)).).)) | -18.3 | 45.6
54 | GGGGCGACGAAAGTCCCC (((..(((....)))))) | -16.4 | 56
55 | GGTTAAGAAATTAACC ((((((....)))))) | -23.8 | 43.5
56 | CGTGTCGGAAACGATACG (((.(((....))).))) | -39.1 | 53.2
57 | CGGTCGGAAACGACCCG ((((((....))).))) | -10 | 51.5
58 | GATCATTTCCATGATC ((((((....)))))) | -40.5 | 46.1
59 | GATCACACCGTGATC ((((((...)))))) | -38.5 | 60.6
60 | GTGTACGCGAAAGCGCAC (((..(((....)))))) | -16.7 | 48.9
61 | GATCCCACAGGGGATC ((((((....)))))) | -33.4 | 61.8
62 | GCCCTGCGAAAGCCTGGC (((..((....))..))) | -16.2 | 45.5
63 | GCTATGCGAAAGCTAAGC (((..((....))..))) | -17.2 | 47.6
64 | GCGCACGGAAACGTACGC (((.(((....))).))) | -44.3 | 56
65 | GCAGGTCCGAAAGGATGC (((..(((....)))))) | -16.6 | 37.7
66 | GCAAGGAAACTTGC (((((....))))) | -26.6 | 53.3
67 | GTTACACGAAAGTGCAAC (((.(((....))).))) | -23.6 | 44.7
68 | GGGTACCGAAAGGTCCC (((.(((....)))))) | -24.2 | 54.9
69 | GGGCAAGGAAACTCGCCC ((((.((....)).)))) | -31.1 | 50.7

Row | Sequence | folding enthalpy [1] [kcal/mol] | Tm [2] [°C]
70 | GATCACCCACGTGATC ((((((....)))))) | -47 | 56.5
71 | GAACCCCCGAAAGGGTTC (((..(((....)))))) | -24 | 55
72 | GCCTCCGCGAAAGCGGGC (((..(((....)))))) | -5.39 | 52.2
73 | GAGTCCGAAAGGAGGCTC ((((((....)))..))) | -20.7 | 47.4
74 | GTTTGAGGAAACTCAGAC ((.((((....)))).)) | -23.4 | 39
75 | GCCCGCCGAAAGGCTGGC (((.(((....))).))) | -36.2 | 65.1
76 | GATCTACTTCTAGATC ((((((....)))))) | -33.5 | 38.7
77 | GGCTCGGGAAACCGGGCC (((.(((....))).))) | -38.4 | 66
78 | GAGCATGGAAACATACTC (((.(((....))).))) | -26.1 | 35.6
79 | GTCGTAGGAAACTATGAC (((.(((....))).))) | -35.4 | 45.2
80 | GTAACAGGAAACCGTTAC (((((.(....).))))) | -29.5 | 37.5
81 | GACTTTGCGAAAGCAGTC (((..(((....)))))) | -14.4 | 32.8
82 | GTCATCGGAAACGATGAC (((((((....))))))) | -40 | 67.8
83 | GATCTCTCAGAGATC ((((((...)))))) | -33.8 | 54.2
84 | GCCGTGCGAAAGCAGAGC ((..(((....)))..)) | -13.5 | 51.9
85 | GATCGAGCCATCGATC ((((((....)))))) | -39.7 | 59.2
86 | GATCTGGGAAACTGGATC ((((..(....)..)))) | -26.2 | 35.2
87 | GGCAACGAAAGTTGGGCC ((((((....)))..))) | -16.9 | 44.6
88 | GGCGTCGAAAGACCTGCC ((((((....)))..))) | -18.5 | 46.6
89 | GGCCAACCGAAAGGTGCC (((..(((....)))))) | -23.8 | 50.4
90 | GCGCGCGAAAGCGCCCGC ((((((....)))..))) | -9.74 | 45.8
91 | GATCTCCCCGAGATC ((((((...)))))) | -36.9 | 55.3
92 | GTTGCAGGAAACTGCAAC (((((((....))))))) | -39.6 | 68
